Data: ChEMBL document CHEMBL4834437, “Improvement of Oral Bioavailability of Pyrazolo-Pyridone Inhibitors of the Interaction of DCN1/2 and UBE2M” (J Med Chem, 2021)

How the values were obtained:
[1] = mouse, in vivo, po, 50 mg/kg, 24 h
[2] = AUC in C57BL/6 mouse at 50 mg/kg, po administered as single dose measured up to 24 hrs by LC/MS analysis; format: ADME, organism-based; parameters: route oral, dose 50 mg/kg, time <=24; settings: in vivo
Outline: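 Plasma drug concentration followed over 24 h. Concentrations below LLOQ were entered as half LLOQ. The same formulation was used for a separate intravenous arm at 15 mg/kg.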

[3] = Oral bioavailability in C57BL/6 mouse at 50 mg/kg administered as single dose measured up to 24 hrs by LC/MS analysis; format: ADME, organism-based; settings: in vivo
Outline: (§1)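 Single dose given to mice either intravenously at 15 mg/kg or orally at 50 mg/kg. Plasma drug concentration was followed over 24 h. Concentrations below LLOQ were reported as half LLOQ.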

[4] = Toxicity in C57BL/6 mouse assessed as effect on BUN/creatinine ratio at 50 mg/kg, po administered as 10 consecutive doses measured after 48 hrs; format: organism-based; settings: in vivo
[5] = Toxicity in C57BL/6 mouse assessed as effect on phosphorous level at 200 mg/kg, po administered as single dose measured after 48 hrs; format: organism-based; settings: in vivo
[6] = Toxicity in C57BL/6 mouse assessed as effect on MCH level at 50 mg/kg, po administered as 10 consecutive doses measured after 48 hrs; format: organism-based; settings: in vivo
[7] = Toxicity in po dosed C57BL/6 mouse assessed as maximum tolerated dose administered as 10 consecutive doses measured after 48 hrs; format: organism-based; settings: in vivo
in vivo = settings: C57BL/6, mouse, plasma
[8] = Toxicity in C57BL/6 mouse assessed as effect on chloride level at 50 mg/kg, po administered as 10 consecutive doses measured after 48 hrs; format: organism-based; settings: in vivo
[9] = Toxicity in C57BL/6 mouse assessed as effect on albumin level at 200 mg/kg, po administered as single dose measured after 48 hrs; format: organism-based; settings: in vivo
[10] = Toxicity in C57BL/6 mouse assessed as effect on albumin level at 50 mg/kg, po administered as 10 consecutive doses measured after 48 hrs; format: organism-based; settings: in vivo
[11] = Toxicity in C57BL/6 mouse assessed as effect on AST level at 50 mg/kg, po administered as 10 consecutive doses measured after 48 hrs; format: organism-based; settings: in vivo
[12] = Toxicity in C57BL/6 mouse assessed as effect on AST level at 200 mg/kg, po administered as single dose measured after 48 hrs; format: organism-based; settings: in vivo
[13] = Toxicity in C57BL/6 mouse assessed as effect on total bilirubin level at 200 mg/kg, po administered as single dose measured after 48 hrs; format: organism-based; settings: in vivo
[14] = Toxicity in C57BL/6 mouse assessed as effect on Na/K ratio at 50 mg/kg, po administered as 10 consecutive doses measured after 48 hrs; format: organism-based; settings: in vivo
[15] = Toxicity in C57BL/6 mouse assessed as effect on CPK level at 200 mg/kg, po administered as single dose measured after 48 hrs; format: organism-based; settings: in vivo
[16] = Toxicity in C57BL/6 mouse assessed as effect on RBC level at 50 mg/kg, po administered as 10 consecutive doses measured after 48 hrs; format: organism-based; settings: in vivo
[17] = Toxicity in C57BL/6 mouse assessed as effect on Na/K ratio at 200 mg/kg, po administered as single dose measured after 48 hrs; format: organism-based; settings: in vivo
[18] = Toxicity in C57BL/6 mouse assessed as effect on CPK level at 50 mg/kg, po administered as 10 consecutive doses measured after 48 hrs; format: organism-based; settings: in vivo
[19] = Toxicity in C57BL/6 mouse assessed as effect on BUN at 200 mg/kg, po administered as single dose measured after 48 hrs; format: organism-based; settings: in vivo
[20] = Toxicity in C57BL/6 mouse assessed as effect on potassium level at 50 mg/kg, po administered as 10 consecutive doses measured after 48 hrs; format: organism-based; settings: in vivo
[21] = Toxicity in C57BL/6 mouse assessed as effect on potassium level at 200 mg/kg, po administered as single dose measured after 48 hrs; format: organism-based; settings: in vivo
[22] = Toxicity in po dosed C57BL/6 mouse assessed as maximum tolerated dose administered as single dose measured after 48 hrs; format: organism-based; settings: in vivo
[23] = Oral bioavailability in C57BL/6 mouse; format: ADME, organism-based; settings: in vivo
Outline: as §1

[24] = Toxicity in C57BL/6 mouse assessed as effect on cholesterol level at 200 mg/kg, po administered as single dose measured after 48 hrs; format: organism-based; settings: in vivo
HCC95 = assay: Inhibition of colony formation in human HCC95 cells at 10 uM measured after 10 days by nitroblue tetrazolium chloride reagent based assay relative to control; settings: HCC95, 240 h
[25] = Toxicity in C57BL/6 mouse assessed as effect on total bilirubin level at 50 mg/kg, po administered as 10 consecutive doses measured after 48 hrs; format: organism-based; settings: in vivo
[26] = Toxicity in C57BL/6 mouse assessed as effect on chloride level at 200 mg/kg, po administered as single dose measured after 48 hrs; format: organism-based; settings: in vivo
[27] = Toxicity in C57BL/6 mouse assessed as effect on glucose level at 200 mg/kg, po administered as single dose measured after 48 hrs; format: organism-based; settings: in vivo
[28] = Toxicity in C57BL/6 mouse assessed as effect on platelet level at 50 mg/kg, po administered as 10 consecutive doses measured after 48 hrs; format: organism-based; settings: in vivo
[29] = Toxicity in C57BL/6 mouse assessed as effect on calcium level at 200 mg/kg, po administered as single dose measured after 48 hrs; format: organism-based; settings: in vivo
[30] = Toxicity in C57BL/6 mouse assessed as effect on MCHC level at 50 mg/kg, po administered as 10 consecutive doses measured after 48 hrs; format: organism-based; settings: in vivo
[31] = Toxicity in C57BL/6 mouse assessed as effect on calcium level at 50 mg/kg, po administered as 10 consecutive doses measured after 48 hrs; format: organism-based; settings: in vivo
[32] = Toxicity in C57BL/6 mouse assessed as effect on neutrophil level at 50 mg/kg, po administered as 10 consecutive doses measured after 48 hrs; format: organism-based; settings: in vivo
[33] = Toxicity in C57BL/6 mouse assessed as effect on BUN at 50 mg/kg, po administered as 10 consecutive doses measured after 48 hrs; format: organism-based; settings: in vivo
[34] = Toxicity in C57BL/6 mouse assessed as effect on A/G ratio at 200 mg/kg, po administered as single dose measured after 48 hrs; format: organism-based; settings: in vivo
[35] = Toxicity in C57BL/6 mouse assessed as effect on HGB level at 50 mg/kg, po administered as 10 consecutive doses measured after 48 hrs; format: organism-based; settings: in vivo
[36] = Toxicity in C57BL/6 mouse assessed as effect on A/G ratio at 50 mg/kg, po administered as 10 consecutive doses measured after 48 hrs; format: organism-based; settings: in vivo
[37] = Toxicity in C57BL/6 mouse assessed as effect on HCT level at 50 mg/kg, po administered as 10 consecutive doses measured after 48 hrs; format: organism-based; settings: in vivo
[38] = Toxicity in C57BL/6 mouse assessed as effect on globulin level at 200 mg/kg, po administered as single dose measured after 48 hrs; format: organism-based; settings: in vivo
[39] = Toxicity in C57BL/6 mouse assessed as effect on WBC level at 50 mg/kg, po administered as 10 consecutive doses measured after 48 hrs; format: organism-based; settings: in vivo
[40] = Toxicity in C57BL/6 mouse assessed as effect on BUN/creatinine ratio at 200 mg/kg, po administered as single dose measured after 48 hrs; format: organism-based; settings: in vivo
[41] = Toxicity in C57BL/6 mouse assessed as effect on globulin level at 50 mg/kg, po administered as 10 consecutive doses measured after 48 hrs; format: organism-based; settings: in vivo
[42] = Toxicity in C57BL/6 mouse assessed as effect on MCV level at 50 mg/kg, po administered as 10 consecutive doses measured after 48 hrs; format: organism-based; settings: in vivo
[43] = Toxicity in C57BL/6 mouse assessed as effect on creatinine level at 200 mg/kg, po administered as single dose measured after 48 hrs; format: organism-based; settings: in vivo
[44] = Toxicity in C57BL/6 mouse assessed as effect on ALT level at 200 mg/kg, po administered as single dose measured after 48 hrs; format: organism-based; settings: in vivo
[45] = Toxicity in C57BL/6 mouse assessed as effect on ALT level at 50 mg/kg, po administered as 10 consecutive doses measured after 48 hrs; format: organism-based; settings: in vivo
[46] = Toxicity in C57BL/6 mouse assessed as effect on creatinine level at 50 mg/kg, po administered as 10 consecutive doses measured after 48 hrs; format: organism-based; settings: in vivo
[47] = Toxicity in C57BL/6 mouse assessed as effect on alkaline phosphatase level at 200 mg/kg, po administered as single dose measured after 48 hrs; format: organism-based; settings: in vivo
[48] = Toxicity in C57BL/6 mouse assessed as effect on glucose level at 50 mg/kg, po administered as 10 consecutive doses measured after 48 hrs; format: organism-based; settings: in vivo
[49] = Toxicity in C57BL/6 mouse assessed as effect on cholesterol level at 50 mg/kg, po administered as 10 consecutive doses measured after 48 hrs; format: organism-based; settings: in vivo
[50] = Toxicity in C57BL/6 mouse assessed as effect on monocyte level at 50 mg/kg, po administered as 10 consecutive doses measured after 48 hrs; format: organism-based; settings: in vivo
[51] = Toxicity in C57BL/6 mouse assessed as effect on lymphocyte level at 50 mg/kg, po administered as 10 consecutive doses measured after 48 hrs; format: organism-based; settings: in vivo
[52] = Toxicity in C57BL/6 mouse assessed as effect on sodium level at 200 mg/kg, po administered as single dose measured after 48 hrs; format: organism-based; settings: in vivo
[53] = Toxicity in C57BL/6 mouse assessed as effect on basophil level at 50 mg/kg, po administered as 10 consecutive doses measured after 48 hrs; format: organism-based; settings: in vivo
[54] = Toxicity in C57BL/6 mouse assessed as effect on sodium level at 50 mg/kg, po administered as 10 consecutive doses measured after 48 hrs; format: organism-based; settings: in vivo
[55] = Toxicity in C57BL/6 mouse assessed as effect on alkaline phosphatase level at 50 mg/kg, po administered as 10 consecutive doses measured after 48 hrs; format: organism-based; settings: in vivo
[56] = Toxicity in C57BL/6 mouse assessed as effect on eosinophil level at 50 mg/kg, po administered as 10 consecutive doses measured after 48 hrs; format: organism-based; settings: in vivo
[57] = Toxicity in C57BL/6 mouse assessed as effect on phosphorous level at 50 mg/kg, po administered as 10 consecutive doses measured after 48 hrs; format: organism-based; settings: in vivo

`CCN1C(=O)[C@@H](NC(=O)c2cccc(C(F)(F)F)c2)[C@@H](c2ccc(F)cc2)c2c(C)nn(-c3ccccc3)c21` (relative stereo) showed a Cmax [1] of 1.15 µM, an AUC at 24 h [2] of 23.8 µM·h and an F [3] of 36%.
With `CCN1C(=O)[C@@H](NC(=O)c2cccc(C(F)(F)F)c2)[C@@H](c2ccc(F)cc2)c2c(CN)nn(-c3ccccc3)c21` (relative stereo) the Activity [4] was “Non-Toxic”, the Activity [5] was “Non-Toxic” and the Activity [6] was “Non-Toxic”. The MTD at 48 h [7] was 50 mg/kg, the clearance (in vivo) was 20 mL/min/kg and the Cmax [1] was 6 µM. For the same compound, the Activity [8] was “Non-Toxic”, the Activity [9] was “Non-Toxic” and the Activity [10] was “Non-Toxic”. The Activity [11] was “Non-Toxic”, the Activity [12] was “Non-Toxic” and the Activity [13] was “Non-Toxic”. The Activity [14] was “Non-Toxic”, the Activity [15] was “Non-Toxic” and the Activity [16] was “Non-Toxic”. The Activity [17] was “Non-Toxic”, the Activity [18] was “Non-Toxic” and the Activity [19] was “Non-Toxic”. For the same compound, the Activity [20] was “Non-Toxic”, the Activity [21] was “Non-Toxic” and the MTD at 48 h [22] was 200 mg/kg. For the same compound, the bioavailability [23] was 92%, the Activity [24] was “Non-Toxic” and the inhibition at 10 µM (HCC95) was 100%. The Activity [25] was “Non-Toxic”, the Activity [26] was “Non-Toxic” and the Activity [27] was “Non-Toxic”. The Activity [28] was “Non-Toxic”, the Activity [29] was “Non-Toxic” and the Activity [30] was “Non-Toxic”. For the same compound, the Activity [31] was “Non-Toxic”, the Activity [32] was “Non-Toxic” and the Activity [33] was “Non-Toxic”. For the same compound, the Activity [34] was “Non-Toxic”, the Activity [35] was “Non-Toxic” and the Activity [36] was “Non-Toxic”. The Activity [37] was “Non-Toxic”, the Activity [38] was “Non-Toxic” and the Activity [39] was “Non-Toxic”. The Activity [40] was “Non-Toxic”, the Activity [41] was “Non-Toxic” and the Activity [42] was “Non-Toxic”. For the same compound, the Activity [43] was “Non-Toxic”, the Activity [44] was “Non-Toxic” and the Activity [45] was “Non-Toxic”. For the same compound, the Activity [46] was “Non-Toxic”, the Activity [47] was “Non-Toxic” and the Activity [48] was “Non-Toxic”. For the same compound, the Activity [49] was “Non-Toxic”, the Activity [50] was “Non-Toxic” and the Activity [51] was “Non-Toxic”. For the same compound, the Activity [52] was “Non-Toxic”, the Activity [53] was “Non-Toxic” and the Activity [54] was “Non-Toxic”. For the same compound, the Activity [55] was “Non-Toxic”, the Activity [56] was “Non-Toxic” and the Activity [57] was “Non-Toxic”.
